# Results published in ChEMBL document CHEMBL4689842, “EUbOPEN Chemogenomics Library wave 1” (2021).
# Test system: U2OS
# Test: Multiplex assay against U2OS
# Type: toxicity, cell-based
# Details: human
# Outline: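 At seeding, live cells were stained with Hoechst33342, BioTracker Green Microtubule Cytoskeleton Dye, MitoTracker Red and Annexin V Alexa Fluor 680. After compound addition they were imaged on a CQ1 microscope at 37°C and 5% CO2, and CellPathfinder machine-learning gating sorted them into Hoechst high-intensity objects or normal cells, with normal cells further split into healthy, pyknosed or fragmented nuclei and pyknosed cells into mitotic or apoptotic. Tubulin, mitochondrial-mass and membrane-permeability phenotypes are given as per cents of cells with healthy nuclei.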
# [1] = 12 h, 1 µM, compound concentration 1 uM, replicate 1
# [2] = 12 h, 1 µM, compound concentration 1 uM, replicate 2
# [3] = 12 h, 10 µM, compound concentration 10 uM, replicate 1
# [4] = 12 h, 10 µM, compound concentration 10 uM, replicate 2
# [5] = 24 h, 1 µM, compound concentration 1 uM, replicate 1
# [6] = 24 h, 1 µM, compound concentration 1 uM, replicate 2
# [7] = 24 h, 10 µM, compound concentration 10 uM, replicate 1
# [8] = 24 h, 10 µM, compound concentration 10 uM, replicate 2
# [9] = 48 h, 1 µM, compound concentration 1 uM, replicate 1
# [10] = 48 h, 1 µM, compound concentration 1 uM, replicate 2
# [11] = 48 h, 10 µM, compound concentration 10 uM, replicate 1
# [12] = 48 h, 10 µM, compound concentration 10 uM, replicate 2
compound,measurement,setting,value
CC(C)(O)CNc1ncc(-c2ccnc(Nc3ccnc(Cl)c3)n2)c(CC2CC2)n1,Population Apoptotic (%),[1],44%
same,Population Fragmented Nuclei (%),[1],9%
same,Population Healthy Nuclei (%),[1],71%
same,Population Hoechst High Intensity Objects (%),[1],3%
same,Population Membrane Permeable-Phenotype (%),[1],8%
same,Population Mitochondria Different-Phenotype (%),[1],24%
same,Population Mitotic Cells (%),[1],55%
same,Population Normal (%),[1],96%
same,Population Pyknosed Nuclei (%),[1],18%
same,Population Tubulin-Different-Phenotype (%),[1],19%
same,Total Cell Count,[1],182
same,Population Apoptotic (%),[2],9%
same,Population Healthy Nuclei (%),[2],78%
same,Population Hoechst High Intensity Objects (%),[2],5%
same,Population Membrane Permeable-Phenotype (%),[2],5%
same,Population Mitochondria Different-Phenotype (%),[2],17%
same,Population Mitotic Cells (%),[2],90%
same,Population Normal (%),[2],94%
same,Population Pyknosed Nuclei (%),[2],12%
same,Population Tubulin-Different-Phenotype (%),[2],14%
same,Total Cell Count,[2],97
same,Population Apoptotic (%),[3],50%
same,Population Fragmented Nuclei (%),[3],18%
same,Population Healthy Nuclei (%),[3],42%
same,Population Hoechst High Intensity Objects (%),[3],14%
same,Population Membrane Permeable-Phenotype (%),[3],24%
same,Population Mitochondria Different-Phenotype (%),[3],90%
same,Population Mitotic Cells (%),[3],50%
same,Population Normal (%),[3],85%
same,Population Pyknosed Nuclei (%),[3],38%
same,Population Tubulin-Different-Phenotype (%),[3],100%
same,Total Cell Count,[3],202
same,Population Apoptotic (%),[4],15%
same,Population Fragmented Nuclei (%),[4],10%
same,Population Healthy Nuclei (%),[4],64%
same,Population Hoechst High Intensity Objects (%),[4],7%
same,Population Membrane Permeable-Phenotype (%),[4],28%
same,Population Mitochondria Different-Phenotype (%),[4],96%
same,Population Mitotic Cells (%),[4],84%
same,Population Normal (%),[4],92%
same,Population Pyknosed Nuclei (%),[4],26%
same,Total Cell Count,[4],93
same,Population Apoptotic (%),[5],35%
same,Population Fragmented Nuclei (%),[5],6%
same,Population Healthy Nuclei (%),[5],75%
same,Population Hoechst High Intensity Objects (%),[5],3%
same,Population Membrane Permeable-Phenotype (%),[5],5%
same,Population Mitochondria Different-Phenotype (%),[5],22%
same,Population Mitotic Cells (%),[5],64%
same,Population Normal (%),[5],96%
same,Population Pyknosed Nuclei (%),[5],18%
same,Population Tubulin-Different-Phenotype (%),[5],10%
same,Total Cell Count,[5],196
same,Population Apoptotic (%),[6],20%
same,Population Fragmented Nuclei (%),[6],11%
same,Population Healthy Nuclei (%),[6],74%
same,Population Hoechst High Intensity Objects (%),[6],4%
same,Population Membrane Permeable-Phenotype (%),[6],10%
same,Population Mitochondria Different-Phenotype (%),[6],20%
same,Population Mitotic Cells (%),[6],80%
same,Population Normal (%),[6],95%
same,Population Pyknosed Nuclei (%),[6],15%
same,Population Tubulin-Different-Phenotype (%),[6],16%
same,Total Cell Count,[6],136
same,Population Apoptotic (%),[7],52%
same,Population Fragmented Nuclei (%),[7],26%
same,Population Healthy Nuclei (%),[7],22%
same,Population Hoechst High Intensity Objects (%),[7],12%
same,Population Membrane Permeable-Phenotype (%),[7],47%
same,Population Mitochondria Different-Phenotype (%),[7],100%
same,Population Mitotic Cells (%),[7],47%
same,Population Normal (%),[7],87%
same,Population Pyknosed Nuclei (%),[7],51%
same,Population Tubulin-Different-Phenotype (%),[7],100%
same,Total Cell Count,[7],240
same,Population Apoptotic (%),[8],47%
same,Population Fragmented Nuclei (%),[8],14%
same,Population Healthy Nuclei (%),[8],40%
same,Population Hoechst High Intensity Objects (%),[8],14%
same,Population Mitochondria Different-Phenotype (%),[8],89%
same,Population Mitotic Cells (%),[8],52%
same,Population Normal (%),[8],85%
same,Population Pyknosed Nuclei (%),[8],44%
same,Total Cell Count,[8],105
same,Population Apoptotic (%),[9],45%
same,Population Fragmented Nuclei (%),[9],6%
same,Population Hoechst High Intensity Objects (%),[9],2%
same,Population Membrane Permeable-Phenotype (%),[9],9%
same,Population Mitochondria Different-Phenotype (%),[9],10%
same,Population Mitotic Cells (%),[9],54%
same,Population Normal (%),[9],97%
same,Population Pyknosed Nuclei (%),[9],17%
same,Population Tubulin-Different-Phenotype (%),[9],7%
same,Total Cell Count,[9],130
same,Population Apoptotic (%),[10],50%
same,Population Fragmented Nuclei (%),[10],13%
same,Population Healthy Nuclei (%),[10],76%
same,Population Hoechst High Intensity Objects (%),[10],3%
same,Population Membrane Permeable-Phenotype (%),[10],17%
same,Population Mitochondria Different-Phenotype (%),[10],24%
same,Population Mitotic Cells (%),[10],50%
same,Population Normal (%),[10],96%
same,Population Pyknosed Nuclei (%),[10],10%
same,Population Tubulin-Different-Phenotype (%),[10],22%
same,Total Cell Count,[10],90
same,Population Apoptotic (%),[11],82%
same,Population Fragmented Nuclei (%),[11],35%
same,Population Healthy Nuclei (%),[11],12%
same,Population Hoechst High Intensity Objects (%),[11],15%
same,Population Membrane Permeable-Phenotype (%),[11],50%
same,Population Mitochondria Different-Phenotype (%),[11],90%
same,Population Mitotic Cells (%),[11],17%
same,Population Normal (%),[11],84%
same,Population Pyknosed Nuclei (%),[11],51%
same,Population Tubulin-Different-Phenotype (%),[11],100%
same,Total Cell Count,[11],308
same,Population Apoptotic (%),[12],61%
same,Population Fragmented Nuclei (%),[12],19%
same,Population Healthy Nuclei (%),[12],23%
same,Population Hoechst High Intensity Objects (%),[12],17%
same,Population Membrane Permeable-Phenotype (%),[12],100%
same,Population Mitochondria Different-Phenotype (%),[12],100%
same,Population Mitotic Cells (%),[12],38%
same,Population Normal (%),[12],82%
same,Population Pyknosed Nuclei (%),[12],56%
same,Total Cell Count,[12],141
